Assay outcomes (PubChem)
ASAP1 inh – inhibitors of human ASAP1 ArfGAP activity; Q9ULH1; ASAP1-stimulated ARF1 GTP hydrolysis, GDP FP detection; inhibition, % at 16.5 µM; 360,000 tested, 0.19% active; in the data active = inhibition above about 25%
UHRF1 MBD2 ctr – human UHRF1 methylated DNA binding inhibitors; 370,000 tested, 0.75% active; Q96T88; inhibition, % at 4.4 µM; UHRF1 binding to methylated oligo, TR-FRET; in the data active = inhibition above about 21%;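 note: UHRF1 SRA domain binding a hemimethylated CpG hairpin DNA probe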
ARFGAP1 inhibitor – rat ARFGAP1 inhibition; Q62848; Arfgap1-stimulated ARF1 GTP hydrolysis, GDP FP detection; inhibition, % at 16.5 µM; 360,000 tested, 0.26% active; AID 651572;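 active = inhibition above a per-plate limit, mean inhibition of low control wells plus 3 SD, cut at about 25% in these data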
Target sequence (Q62848 1-136 limits assumed): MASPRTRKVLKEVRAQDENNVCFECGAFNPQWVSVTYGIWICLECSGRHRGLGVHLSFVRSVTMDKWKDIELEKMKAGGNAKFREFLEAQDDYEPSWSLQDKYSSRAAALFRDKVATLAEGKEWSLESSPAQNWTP
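Material: rat Arfgap1 GAP domain (His6, aa 1-136), purified enzyme. Also added: human ARF1(Δ1-17)-GTP substrate. Compound dosing: 16.5 µM single point, 1.26% DMSO. Timing: enzyme reaction 120 min at 25 °C after 20 min preincubation. Signal: GDP detection by fluorescence polarization. Read-out basis: percent inhibition of GAP-stimulated GDP formation, scaled between DMSO and no-Arfgap1 medians.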
MBD2 inh – MBD2-methylated oligo binding inhibition; inhibition, % at 4.4 µM; 370,000 tested, 0.31% active; TR-FRET, MBD2 binding to methylated oligonucleotide; in the data active = inhibition above about 13%
LEDGF integ inh – blocks HIV-1 LEDGF/p75-dependent DNA integration | inhibition, % at 3.7 µM | 370,000 tested, 0.64% active | AID 743269 | TR-FRET IN-LEDGF/p75 DNA integration, Eu/Cy5;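 active = inhibition above the screen-wide mean plus 3 SD, cut at about 13% in these data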;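 note: signal is the Cy5 over europium emission ratio at 671 and 618 nm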
TCR-CD3 inh – blocks the human TCR-CD3 interaction; TAMRA-labeled TCR probe fluorescence, biochemical; inhibition, % at 9.4 µM; 360,000 tested, 0.37% active; AID 651800; in the data active = inhibition above about 19%;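 note: recombinant mutant TCR 2C K166C tagged with TAMRA read by polarization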
ARFGAP1 inh conf – rat ARFGAP1 inhibition, confirmed; 890 tested, 30% active; inhibition, % at 16.5 µM; AID 651608; ARFGAP1-stimulated ARF1 GTP hydrolysis, GDP tracer FP; shares compounds with ARFGAP1 inhibitor;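 active = average inhibition over triplicates above the hit cutoff set in the earlier primary screen, cut at about 25% in these data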
Target sequence (Q62848 whole entry, looked up): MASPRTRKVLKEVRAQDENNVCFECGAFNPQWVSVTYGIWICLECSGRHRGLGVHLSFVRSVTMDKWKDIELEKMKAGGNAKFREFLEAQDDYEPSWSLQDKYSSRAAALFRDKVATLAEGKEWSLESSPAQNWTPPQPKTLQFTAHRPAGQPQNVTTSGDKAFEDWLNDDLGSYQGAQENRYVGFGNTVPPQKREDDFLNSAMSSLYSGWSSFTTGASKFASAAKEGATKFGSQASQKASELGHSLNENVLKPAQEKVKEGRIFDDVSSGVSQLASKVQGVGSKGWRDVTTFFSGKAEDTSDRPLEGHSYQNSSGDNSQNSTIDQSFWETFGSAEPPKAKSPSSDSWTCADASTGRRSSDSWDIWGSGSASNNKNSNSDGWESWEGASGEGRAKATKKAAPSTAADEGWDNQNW
Numbers stand for hits; – = inactive; · = no result given. A selection: hits, their analogues and other compounds. The true share with any hit is near 2%.

SMILES	ASAP1 inh	UHRF1 MBD2 ctr	ARFGAP1 inhibitor	MBD2 inh	LEDGF integ inh	TCR-CD3 inh	ARFGAP1 inh conf
COC(=O)CSc1cc(C(=O)c2nccn2C)c2ccccc2n1	–	–	–	–	–	–	·
COc1ccc(/C=N/NC(=O)c2cc3cc(OC)c(OC)cc3[nH]2)cc1	–	–	39	–	–	–	51
COc1ccc(-c2cc(-c3cccs3)c(C#N)c(SCC(=O)NCc3ccccc3OC)n2)cc1	–	–	–	–	–	–	·
O=c1c(C(c2ccc(F)cc2)c2c(O)nc3n(c2=O)CCS3)c(O)nc2n1CCS2	–	–	26	–	–	–	–
Cc1ccc(C(=O)Nc2nnc(CC(=O)N/N=C/c3ccncc3)s2)cc1	–	–	–	–	–	–	·
O=C(Nc1ccc(F)c(Cl)c1)C1Cc2c(-c3ccco3)ccnc2O1 (configuration not stated)	–	–	–	–	–	–	·
Cc1cc(OCC(=O)Nc2cccnc2)c2c(C)c(C)c(=O)oc2c1	–	–	28.8	–	–	–	29.8
O=C1CCC(c2ccccc2)(c2ccccc2)CC1	–	–	28	–	–	–	–
O=C(c1cc(Cl)cc(Cl)c1)N1CC[C@H]2[C@H](CCCN2Cc2cc(F)cc(F)c2)C1	·	–	·	–	–	·	·
Cc1nc2ccc(NC(=O)c3ccc(Cl)c(NC(=O)c4cccs4)c3)cc2s1	–	–	26	–	–	–	–
O=C(NCCc1ccc(F)cc1)c1cccc(NC(=O)c2ccccc2)c1	–	–	37.0	–	–	–	–
Cc1[nH]c2ccccc2c1CC(=O)Nc1ccc(Nc2cccnc2)c(-c2cc(F)cc(F)c2)c1	–	–	26	–	–	–	–
CCC/C(C)=N/NC(=O)c1ccccc1O	–	–	–	–	–	–	·
COc1ccc2nc(N3C(=O)C(O)=C(C(=O)c4ccco4)C3c3ccccc3OC)sc2c1 (configuration not stated)	–	–	–	–	–	–	·
Cc1ccccc1C(=O)NC1CCN(CC(=O)N2CCCCC2C)CC1 (configuration not stated)	–	–	–	–	–	–	·
CCCCCCCCSc1n[nH]c(N)n1	–	–	–	–	–	–	·
Cc1cccc(-c2onc3ccc(C(=O)/C=C/N(C)C)cc23)c1	–	–	–	–	–	–	·
Cc1cc(C(=O)O)n(C(C)(C)C)n1	–	–	27	–	–	–	–
Cc1ccc2nc(Nc3nc(CSc4nc5ccccc5s4)cc(=O)[nH]3)nc(C)c2c1	–	–	24.8	–	–	–	–
Cc1noc(C)c1CSCC(=O)N(C)CC(=O)Nc1ccccc1Cl	–	–	–	–	–	–	·
C[C@@H](Oc1ccccc1)c1nnn(Cc2ccccc2)c1-c1c([C@@H](C)Oc2ccccc2)nnn1Cc1ccccc1	–	–	–	–	–	–	·
COc1ccccc1OCCSc1nc2ccccc2n1CC(=O)O	–	–	–	–	–	–	·
Cc1nc2ccc(C(=O)N3c4ccccc4N=C(c4ccc(C(F)(F)F)cc4)C3C(=O)NC(C)(C)C)cc2[nH]1 (configuration not stated)	–	–	26	–	–	–	–
COc1ccc(CNS(=O)(=O)CCNCc2ccccc2OC)cc1	–	–	52	–	–	–	–
COc1ccc(NC(=O)c2c3c(nc4ccccc24)CCN(Cc2ccccc2)C3)c(OC)c1	–	–	25	–	–	–	–
SMILES	ASAP1 inh	UHRF1 MBD2 ctr	ARFGAP1 inhibitor	MBD2 inh	LEDGF integ inh	TCR-CD3 inh	ARFGAP1 inh conf
CS(=O)(=O)N1CCCC(C(=O)NCc2ccc(F)cc2)C1 (configuration not stated)	–	–	27	–	–	–	–
CCOc1cc(/C=C2\SC(=N)N(c3nccs3)C2=O)ccc1OCCN1CCOCC1	–	–	39	–	–	–	43
O=C(NNC(=O)C1CCN(S(=O)(=O)c2ccc(Cl)cc2)CC1)c1ccccc1	–	–	–	–	–	–	·
CCc1cccc(C)c1NC(=O)CSc1nnc(CCCOc2ccc(Cl)cc2Cl)n1C	–	–	25	–	–	–	–
COc1ccc(OC)c(NC(=O)C2(C)CCN2Cc2ccccc2Cl)c1 (configuration not stated)	–	–	25.1	–	–	–	–
Cc1cccc(C)c1NC(=O)COC(=O)COc1ccc2c(C)cc(=O)oc2c1	–	–	–	–	–	–	·
CC(C)C[C@H]1CN([C@@H](Cc2ccc(O)cc2)CN2CCC[C@H]2CN2C(=O)C(=O)NC[C@@H]2Cc2ccc(O)cc2)C(=O)C(=O)N1CCc1ccccc1	–	–	–	–	–	–	·
CCN=C1S/C(=C\c2ccc(OCC)c(OC)c2)C(=O)N1CC	–	–	–	–	–	–	·
COc1ccccc1C1CC(=O)Nc2cc(C)c(C)cc21 (configuration not stated)	–	–	–	–	–	–	·
CCC[C@@H]1CCCO[C@@](C(=O)NCCN2CCOCC2)(C(F)(F)F)C1	–	–	31.0	–	–	–	–
COc1ccc(NC(=O)c2cc(-c3cc(Cl)ccc3C)n[nH]2)cc1OC	–	–	–	–	–	–	·
CC(C)C[C@H]1COc2cc(N3CCCC3)ccc2S(=O)(=O)N1C	·	–	·	–	–	·	·
COc1ccc(CNC(=O)CSc2nnc(C(F)(F)F)n2C)cc1	–	–	29	–	–	–	–
O=C(c1[nH]c(C(F)(F)F)nc1-c1ccccc1)N1CCN(C(=O)C2CCCO2)CC1 (configuration not stated)	–	–	–	–	–	–	·
O=C(NCc1ccco1)C1Cc2ccccc2CN1C(=O)c1ccco1 (configuration not stated)	–	–	–	–	–	–	·
O=C(N/N=C/c1c[nH]c2ccccc12)c1[nH]c2ccc(Br)cc2c1-c1ccccc1	–	–	30	–	–	–	–
COC(=O)c1c(NC(=O)C2CC=CCC2C(=O)O)sc(C(N)=O)c1C (configuration not stated)	–	–	25	–	–	–	–
Cc1ccc(C)c(Oc2cc(NC(=O)CCCn3nc(C)c([N+](=O)[O-])c3C)cc([N+](=O)[O-])c2)c1	–	–	26	–	–	–	–
COc1ccccc1CNC(=O)CSc1nc(N)c(C#N)c(-c2cccs2)c1C#N	–	–	42	–	–	–	30
Cc1[nH]c2ccccc2c1CC(=O)Nc1ccc(Nc2ccccc2)cc1	–	–	29	–	–	–	25
Cc1ccc(NC(=O)c2cccc(S(=O)(=O)NCc3ccccc3)c2)nc1	–	–	35	–	–	–	–
Cc1[nH][nH]c(=O)c1C(c1c(C)[nH][nH]c1=O)c1cn(C)c2ccccc12	–	–	25.4	–	–	–	–
